Data: ChEMBL document CHEMBL3046072, “Plant P5C reductase as a new target for aminomethylenebisphosphonates” (J Agric Food Chem, 2007)

Columns and labels:
[1] = molecular target: T1, Pyrroline-5-carboxylate reductase (Arabidopsis thaliana) (UniProt P54904); assay: Inhibition of Arabidopsis thaliana P5C reductase catalytic activity assessed as inhibition of NADH oxidation at 340 nm OD at 0.2 mM by NADH oxidation assay; set-up: scale not given: the % may be the effect or the level left
T1 sequence (whole entry): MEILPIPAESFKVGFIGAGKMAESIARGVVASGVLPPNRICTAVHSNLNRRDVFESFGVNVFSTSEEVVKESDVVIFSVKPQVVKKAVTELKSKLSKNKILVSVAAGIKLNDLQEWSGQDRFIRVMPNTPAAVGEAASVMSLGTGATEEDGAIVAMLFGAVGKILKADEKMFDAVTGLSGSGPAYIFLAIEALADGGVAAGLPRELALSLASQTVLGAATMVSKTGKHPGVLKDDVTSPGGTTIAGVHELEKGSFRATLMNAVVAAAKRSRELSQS

[2] = molecular target: T1, Pyrroline-5-carboxylate reductase (Arabidopsis thaliana); assay: Inhibition of Arabidopsis thaliana P5C reductase catalytic activity assessed as […] at 535 nm OD at 0.5 mM by P5C utilization assay; set-up: scale not given: the % may be the effect or the level left
How it was run: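 The partially purified Arabidopsis enzyme was run in the same Tris pH 8.0/MgCl2/DL-P5C/NADH mix with compound at 0.5 mM, at 35 °C. Aliquots taken every 40 s received Na acetate and 0.15% ninhydrin in acetic acid, then 10 min at 55 °C. Residual P5C was read at 535 nm (ε 4600 M⁻¹ cm⁻¹). At least three replicates; activity given as % of untreated control.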

[3] = molecular target: 3-phosphoshikimate 1-carboxyvinyltransferase (Spinacia oleracea); assay: Inhibition of Spinacia oleracea (spinach) EPSP synthase activity; conditions: read-out: I50
[4] = molecular target: T2, Pyrroline-5-carboxylate reductase (Arabidopsis thaliana, UniProt P54904); assay: Noncompetitive inhibition of Arabidopsis thaliana P5C reductase by Lineweaver-Burk plot in presence of NADPH
T2 sequence (P54904 whole entry): T1 sequence (whole entry)

[5] = molecular target: 3-phosphoshikimate 1-carboxyvinyltransferase (Nicotiana tabacum); assay: Inhibition of EPSP synthase in Nicotiana tabacum (tobacco) cells; conditions: read-out: I50
[6] = molecular target: T2, Pyrroline-5-carboxylate reductase; assay: Noncompetitive inhibition of Arabidopsis thaliana P5C reductase by Lineweaver-Burk plot
[7] = molecular target: T2, Pyrroline-5-carboxylate reductase; assay: Uncompetitive inhibition of Arabidopsis thaliana P5C reductase by Dixon plot
[8] = molecular target: T2, Pyrroline-5-carboxylate reductase; assay: Inhibition of Arabidopsis thaliana P5C reductase catalytic activity; conditions: read-out: I50
How it was run: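 P5C reductase partially purified from A. thaliana Columbia suspension-cultured cells by ammonium sulfate cut and two DEAE-Sephacel steps. Assay at 35 °C: 100 mM Tris-HCl pH 8.0, 0.1 mM MgCl2, 2 mM DL-P5C, 0.25 mM NADH. Read as NADH oxidation at 340 nm, or as P5C loss by ninhydrin at 535 nm. Inhibitor neutralised to pH 7.4, tested over 0.010–5 mM. I50 from regression of % control activity versus log concentration.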

O=P(O)(O)C(Nc1ccncc1)P(=O)(O)O
Activity [1]: 115%
Activity [2]: 101%

O=P(O)(O)C(NC1CCCCC1)P(=O)(O)O
Activity [1]: 108%
Activity [2]: 93.8%

O=P(O)(O)C(NCc1ccccn1)P(=O)(O)O
Activity [1]: 118%
Activity [2]: 92.9%

O=[N+]([O-])c1cccc(NC(P(=O)(O)O)P(=O)(O)O)c1
Activity [1]: 102%
Activity [2]: 96.4%

O=P(O)(O)C(Nc1ccc(Cl)nc1)P(=O)(O)O
Activity [1]: 99.4%
Activity [2]: 94.9%

Cc1ccc(NC(P(=O)(O)O)P(=O)(O)O)cc1
Activity [1]: 110%
Activity [2]: 98.2%

O=P(O)(O)C(NCCc1ccc(O)cc1)P(=O)(O)O
Activity [1]: 105%
Activity [2]: 94.4%

O=P(O)(O)C(Nc1ccccc1)P(=O)(O)O
Activity [1]: 98.3%
Activity [2]: 114%

Cc1cccc(NC(P(=O)(O)O)P(=O)(O)O)n1
Activity [1]: 88.7%
Activity [2]: 103%

O=C(O)c1cccc(NC(P(=O)(O)O)P(=O)(O)O)c1
Activity [1]: 95%
Activity [2]: 92.4%

O=P(O)(O)C(Nc1ncccn1)P(=O)(O)O
Activity [1]: 110%
Activity [2]: 91.7%

O=P(O)(O)C(Nc1cc(Cl)cc(Cl)c1)P(=O)(O)O [(3,5-DICHLOROPHENYLAMINO)METHYLENEDIPHOSPHONIC ACID]
IC50 [3]: 30 µM
Ki [4]: 230 µM
IC50 [5]: 30 µM
Ki [6]: 199 µM
Ki [7]: 10.3 µM
Activity [1]: 37.7%
Activity [2]: 28%

Cc1ccnc(NC(P(=O)(O)O)P(=O)(O)O)c1
Activity [1]: 106%
Activity [2]: 106%

O=P(O)(O)C(Nc1ccc(I)cn1)P(=O)(O)O
Activity [1]: 106%
Activity [2]: 89.9%

O=P(O)(O)C(Nc1ncc(Br)cc1Br)P(=O)(O)O
Activity [1]: 92%
Activity [2]: 99.8%

O=P(O)(O)C(Nc1cccnc1)P(=O)(O)O
Activity [1]: 109%
Activity [2]: 102%

Cc1nc(NC(P(=O)(O)O)P(=O)(O)O)c(Br)cc1Br
Activity [1]: 66.1%
Activity [2]: 54.8%
IC50 [8]: 300 µM

Cc1ccccc1CNC(P(=O)(O)O)P(=O)(O)O
Activity [1]: 109%
Activity [2]: 96.9%

O=C(O)c1cccnc1NC(P(=O)(O)O)P(=O)(O)O
Activity [1]: 96.3%
Activity [2]: 94.1%

O=P(O)(O)C(Nc1ncc(Cl)cc1Cl)P(=O)(O)O
Activity [1]: 105%
Activity [2]: 97%

NC(P(=O)(O)O)P(=O)(O)O [AMINOMETHYLENEBISPHOSPHONIC ACID]
Activity [1]: 106%
Activity [2]: 84.6%
IC50 [8]: 44 µM

O=P(O)(O)C(Nc1ccc(Br)cn1)P(=O)(O)O
Activity [1]: 104%
Activity [2]: 100%

O=P(O)(O)C(NCc1ccccc1)P(=O)(O)O
Activity [1]: 98.5%
Activity [2]: 100%

O=P(O)(O)C(Nc1ccccn1)P(=O)(O)O
Activity [1]: 114%
Activity [2]: 104%

O=P(O)(O)C(Nc1ccnc(Cl)c1)P(=O)(O)O
Activity [1]: 91.2%
Activity [2]: 97.9%

O=P(O)(O)C(Nc1ccc(Cl)cn1)P(=O)(O)O
Activity [1]: 101%
Activity [2]: 92.4%
